From ChEMBL document CHEMBL3860043, “Non-Acidic Free Fatty Acid Receptor 4 Agonists with Antidiabetic Activity” (J Med Chem, 2016)
In brackets after ≈: the same amount, converted by molar mass. Activity calls are given as the source filed them. The calls are words filed in the database; no cut-off is given here.

How the values were obtained:
[1] = target: T1, Free fatty acid receptor 1 (Homo sapiens, UniProt O14842); test: Antagonist activity against human FFA1 expressed in human Flp-In T-REx293 cells assessed as as reduction in TUG424-induced response by Fura2-AM dye based calcium mobilization assay; type: functional, cell-based
T1 sequence (O14842 whole entry): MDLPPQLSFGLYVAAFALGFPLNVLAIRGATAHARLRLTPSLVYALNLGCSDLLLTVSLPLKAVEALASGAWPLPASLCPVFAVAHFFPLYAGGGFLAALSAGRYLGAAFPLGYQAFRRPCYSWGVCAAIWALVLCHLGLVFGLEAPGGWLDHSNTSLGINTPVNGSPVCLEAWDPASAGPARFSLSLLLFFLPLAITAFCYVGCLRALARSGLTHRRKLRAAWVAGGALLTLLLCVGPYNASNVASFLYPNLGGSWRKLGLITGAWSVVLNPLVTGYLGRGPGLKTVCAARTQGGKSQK
How it was run: (§1)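 Flp-In T-REx 293 cells with inducible human FFA1, seeded at 50000 cells/well and induced with 100 ng/ml doxycycline after 3-4 h adherence. Next day loaded with Fura2-AM for 45 min, washed, then preincubated 15 min in HBSS with test ligand before 300 nM agonist challenge. Fura2 340:380 ratio change read at 510 nm emission. Inhibition expressed as % reduction of the agonist response.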

[2] = target: T1, Free fatty acid receptor 1; test: Antagonist activity against human FFA1 expressed in human Flp-In T-REx293 cells assessed as as reduction in 300 nM TUG424-induced response by Fura2-AM dye based calcium mobilization assay relative to untreated control; type: functional, cell-based; how it was run: as §1
[3] = target: T2, Free fatty acid receptor 4 (Homo sapiens, UniProt Q5NUL3); test: Agonist activity at C-terminal YFP-tagged human FFA4 expressed in HEK293 cells in presence of coelentrazine h by BRET based beta-arrestin-2 interaction assay; type: cell-based
T2 sequence (Q5NUL3 whole entry): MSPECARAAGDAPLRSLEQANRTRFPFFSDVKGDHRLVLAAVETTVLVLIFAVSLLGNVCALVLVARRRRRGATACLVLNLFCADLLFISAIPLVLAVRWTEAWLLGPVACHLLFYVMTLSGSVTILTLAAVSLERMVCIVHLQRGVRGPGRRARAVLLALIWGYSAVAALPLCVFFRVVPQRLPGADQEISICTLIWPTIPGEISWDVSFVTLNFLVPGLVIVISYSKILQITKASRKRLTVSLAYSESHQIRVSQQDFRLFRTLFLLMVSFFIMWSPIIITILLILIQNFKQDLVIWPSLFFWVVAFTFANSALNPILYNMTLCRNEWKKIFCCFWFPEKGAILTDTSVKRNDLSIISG
How it was run: (§2)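 HEK293 cells co-transfected with C-terminal eYFP-fused human FFA4 and β-arrestin-2–Renilla luciferase; plated 24 h post-transfection, used 24 h later. After an HBSS wash, coelenterazine h (2.5 µM) for 15 min, with ligands present for the final 5 min, 37 °C. BRET taken as the 535/475 nm emission ratio. Efficacy relative to 100 µM reference agonist. Three-parameter sigmoidal fits; mean ± S.E. of 2-4 independent experiments.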

[4] = target: T3, Free fatty acid receptor 4 (Homo sapiens) (UniProt Q5NUL3); test: Agonist activity at C-terminal YFP-tagged human FFA4 expressed in HEK293 cells in presence of coelentrazine h by BRET based beta-arrestin-2 interaction assay relative to 100 uM […]; type: cell-based; how it was run: as §2
T3 sequence (whole entry): T2 sequence (Q5NUL3 whole entry)

[5] = target: T2, Free fatty acid receptor 4; test: Agonist activity at human FFA4 expressed in human Flp-In T-REx293 cells by Fura2-AM dye based calcium mobilization assay; type: functional, cell-based
How it was run: (§3)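 Flp-In T-REx 293 cells with doxycycline-inducible human FFA4 seeded at 50000 cells/well and induced overnight with 100 ng/ml doxycycline. Loaded with Fura2-AM for 45 min, washed three times in HBSS, equilibrated 15 min, then ligand added. Emission at 510 nm with 340/380 nm excitation; response is the change in 340:380 ratio. Efficacy relative to 100 µM reference agonist; 2-4 independent experiments, sigmoidal fits.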

[6] = target: T3, Free fatty acid receptor 4 (Homo sapiens); test: Agonist activity at human FFA4 expressed in human Flp-In T-REx293 cells by Fura2-AM dye based calcium mobilization assay relative to 100 uM […]; type: functional, cell-based; how it was run: as §3
[7] = Lipophilicity, log D of the compound at pH 7.4; type: physicochemical; conditions: buffer
[8] = Solubility in PBS buffer; type: physicochemical
[9] = target: T4, Free fatty acid receptor 4 (Mus musculus, UniProt Q7TMA4); test: Agonist activity mouse FFA4 by Gq-dependent calcium mobilization assay; type: functional
T4 sequence (Q7TMA4 whole entry): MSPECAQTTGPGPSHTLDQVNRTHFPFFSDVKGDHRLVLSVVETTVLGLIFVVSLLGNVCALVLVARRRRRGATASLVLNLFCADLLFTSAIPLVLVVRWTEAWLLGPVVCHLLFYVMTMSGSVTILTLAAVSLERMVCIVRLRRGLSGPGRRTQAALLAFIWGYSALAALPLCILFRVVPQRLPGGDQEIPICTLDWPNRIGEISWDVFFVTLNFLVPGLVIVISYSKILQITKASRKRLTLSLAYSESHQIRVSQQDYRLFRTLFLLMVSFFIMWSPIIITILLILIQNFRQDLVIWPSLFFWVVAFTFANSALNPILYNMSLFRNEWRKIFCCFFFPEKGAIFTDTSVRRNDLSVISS

Mus musculus = test: Reduction in plasma glucose level in mouse at 10 mg/kg, po dosed 15 mins before oral glucose challenge by OGTT method; type: functional, organism-based
How it was run: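 Mice fasted 5 h and given compound orally at 10 mg/kg, 15 min before an oral glucose load of 3 g/kg. Tail-tip blood sampled under local anesthetic 30 min before and immediately before the load, and at 30, 60, 90, 120 and 180 min after it. Glucose measured in duplicate by glucose oxidase colorimetric assay; n=6 mice per group.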

IC50 [1] [nM] | Imax [2] [%] | EC50 ([3]; read-out: pEC50 (converted)) [nM] | Emax [4] [%] | EC50 [5] [nM] | Emax [6] [%] | logD [7] | solubility [8] [µM] | EC50 [9] [nM] | EC50 [3] [nM] | SMILES | Activity (Mus musculus)
– | – | 5010 | 45 | – | – | – | – | – | – | O=C1c2ccccc2C(=O)N1c1cc(F)cc(Oc2cccnc2)c1 | –
– | – | 490 | 82 | – | – | – | – | – | – | COc1ccc(S(=O)(=O)Nc2c(C)cc(C)cc2C)cc1 | –
> 100000 | – | 1260 | 97 | 1700 | 120 | – | – | – | – | O=S1(=O)c2ccccc2CN1c1cc(F)cc(Oc2ccncc2)c1 | –
> 100000 | – | 437 | 107 | 302 | 115 | 3.12 | 11 (≈ 3.92 µg/mL) | 83.2 | – | O=S1(=O)c2ccccc2CN1c1cc(F)cc(Oc2cccnc2)c1 | Active
8130 | 68 | 5370 | 76 | – | – | – | – | – | – | CCCCc1ccc(NS(=O)(=O)c2ccc(F)cc2)cc1 | –

Second part, the molecule before the results:

SMILES | IC50 [1] [nM] | Imax [2] [%] | EC50 ([3]; read-out: pEC50 (converted)) [nM] | Emax [4] [%] | EC50 [5] [nM] | Emax [6] [%] | logD [7] | solubility [8] [µM] | EC50 [9] [nM] | EC50 [3] [nM] | Activity (Mus musculus)
Cc1ccc(S(=O)(=O)Nc2ccc(Oc3ccccc3)cc2)cc1 | 10000 | 100 | – | – | – | – | – | – | – | – | –
O=S(=O)(Nc1cc(F)cc(Oc2cccnc2)c1)c1ccc(F)cc1 | – | – | 16600 | 39 | – | – | – | – | – | – | –
N#Cc1ccc(Oc2cc(F)cc(N3Cc4ccccc4S3(=O)=O)c2)cc1 | 617 | 43 | 1660 | 87 | 2340 | 29 | – | – | – | – | –
O=S1(=O)c2ccccc2CN1c1cc(F)cc(Oc2ccccc2)c1 | 3890 | 47 | 234 | 101 | 380 | 78 | – | – | – | < 10000 | –
O=S1(=O)c2ccccc2CN1c1cccc(Oc2ccccn2)c1 | > 100000 | – | 1550 | 102 | 1020 | 93 | – | – | – | – | –
Cc1ccc(Oc2cc(F)cc(N3Cc4ccccc4S3(=O)=O)c2)cc1 | 2880 | 52 | 437 | 91 | 1100 | 38 | – | – | – | – | –
